This note sets out measurements from ChEMBL document CHEMBL4342497, “Design, Synthesis, and Conformation-Activity Study of Unnatural Bridged Bicyclic Depsipeptides as Highly Potent Hypoxia Inducible Factor-1 Inhibitors and Antitumor Agents” (J Med Chem, 2020).

Structures are written as SMILES. Calls of active or inactive are those of the source. The calls are words filed in the database; no cut-off is given here. Where only a bound is given, the exact number is not on record here.

Assay [1] is described as follows: Retardation factor of the compound.
The nature of assay [2]: Inhibition of HIF1 (unknown origin) expressed in HEK293 cells assessed as reduction in hypoxia-induced HIF1 activation pre-incubated for 1 hrs before hypoxia exposure for 24 hrs by luciferase reporter gene assay. It is filed as cell-based. Conditions: Homo sapiens. An outline of the steps:
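HEK293 cells stably carrying HRE reporter plasmid p2.1, seeded at 8.0×10^4 per well and grown 24 h in normoxia. Medium changed to fresh medium with 0.25% DMSO and a range of compound concentrations for 1 h, then 24 h at 1% O2 or normoxia. Luciferase activity normalised to protein content. IC50 as mean ± SD, n = 3.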
(A reporter such as luciferase makes a cellular process visible.)

The test system of assay [3] is MCF7. The assay can be described thus: Cytotoxicity against human MCF7 cells assessed as reduction in cell viability incubated for 24 hrs by MTT assay. The assay is classed as functional, cell-based. Conditions: MCF7, 24 h. An outline of the steps:
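MCF-7 cells seeded at 8.0×10^3 per well and treated with compound for 24 h. MTT 0.5 mg/mL added for 4 h at 37 °C after medium exchange, then DMSO lysis and absorbance at 570 nm. IC50 as mean ± SD, n = 3.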
For orientation: Tetrazolium dyes change colour on reduction, which living cells bring about.

The test system of a further assay is HT-29. The assay can be described thus: Cytotoxicity against human HT-29 cells assessed as reduction in cell viability incubated for 72 hrs by MTT assay. The assay is classed as functional, cell-based. Conditions: HT-29, 72 h. In a few lines:
(§1)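 Cells seeded overnight at 3.0×10^3 (A549), 5.0×10^3 (HT29) or 4.0×10^3 (MCF-7, MDA-MB-231) per well, then exposed to compound for 72 h. Medium replaced, MTT 0.5 mg/mL added for 4 h at 37 °C, cells lysed in DMSO, absorbance read at 570 nm. IC50 as mean ± SD, n = 3. Final DMSO below 1.0%.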

In the next assay the test system is MDA-MB-231. In words: Cytotoxicity against human MDA-MB-231 cells assessed as reduction in cell viability incubated for 72 hrs by MTT assay. It is filed as functional, cell-based. Conditions: MDA-MB-231, 72 h. In a few lines:
as §1

Assay [4] concerns MCF7. The assay can be described thus: Cytotoxicity against human MCF7 cells assessed as reduction in cell viability incubated for 72 hrs by MTT assay. It is filed as functional, cell-based. Conditions: MCF7, 72 h. An outline of the steps: as §1
The subject of the next assay is A549. In words: Cytotoxicity against human A549 cells assessed as reduction in cell viability incubated for 72 hrs by MTT assay. It is filed as functional, cell-based. The following applies: A549, 72 h. In a few lines:
as §1

Assay [5] relates to MCF7. In words: Inhibition of hypoxia-induced HIF1 protein expression in human MCF7 cells incubated for 16 hrs by Western blot analysis. It is filed as functional, cell-based. In a few lines: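 MCF-7 cells (2.5×10^6 per 100 mm dish) exposed to several compound concentrations for 16 h under 20% or 1% O2. Lysates run on 8% SDS-PAGE and blotted to nitrocellulose. Blocked in 5% milk, probed with anti-HIF-1α (1:1000) and β-actin (1:3000), then HRP secondary. Detected by chemiluminescence.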

Assay [6] relates to MCF7. The assay can be described thus: Inhibition of hypoxia-induced HIF1 mRNA expression in human MCF7 cells incubated for 16 hrs by RT-PCR analysis. It is filed as functional, cell-based.
Assay [7] is described as follows: Binding affinity to synthetic d(ACGTAGAACGT) dsDNA assessed as melting temperature at 2.5 uM by SYBR green I dye dependent differential scanning fluorimetry based thermal denaturation method (reference value: 44.2 +/- 1.0 degC). (In general: Differential scanning fluorimetry follows unfolding on heating by fluorescence.)
The nature of assay [8]: Binding affinity to synthetic 5'-FAM-CCCTACGTATATGAAAATATACGTAGGG-BHQ1-3' dsDNA assessed as melting temperature at 2.5 uM by SYBR green I dye dependent differential scanning fluorimetry based thermal denaturation method (reference value: 70.7 +/- 0.0 degC).

What is called IC50 is the point on the concentration scale where inhibition reaches its midpoint. With `CC(C)[C@H]1C(=O)OC[C@@H](NC(=O)c2cnc3ccccc3n2)C(=O)N[C@@H](C)C(=O)N(C)[C@H]2CSC(C)(C)SC[C@@H](C(=O)N1C)N(C)C(=O)[C@H](C)NC(=O)[C@H](NC(=O)c1cnc3ccccc3n1)COC(=O)[C@H](C(C)C)N(C)C2=O`, the Rm in [1] was 0.31. Further, the IC50 in [2] stood at 25.2 nM; in the assay on MCF7 [3], 5900 nM.
For `CC(C)[C@H]1C(=O)OC[C@@H](NC(=O)c2cnc3ccccc3n2)C(=O)N[C@@H](C)C(=O)N(C)[C@H]2CCCC[C@@H](C(=O)N1C)N(C)C(=O)[C@H](C)NC(=O)[C@H](NC(=O)c1cnc3ccccc3n1)COC(=O)[C@H](C(C)C)N(C)C2=O`, the IC50 worked out at 57.4 nM in the assay with HT-29; 25.3 nM in the assay with MDA-MB-231; 23.5 nM in the assay with MCF7 [4]; 71.9 nM with A549; 6.3 nM in assay [2]; 123 nM with MCF7 [3]. Besides, in assay [1], the Rm was determined as 0.32.
As to `CC(C)[C@H]1C(=O)OC[C@@H](NC(=O)CNC(=O)c2cnc3ccccc3n2)C(=O)N[C@@H](C)C(=O)N(C)[C@H]2CSSC[C@@H](C(=O)N1C)N(C)C(=O)[C@H](C)NC(=O)[C@H](NC(=O)CNC(=O)c1cnc3ccccc3n1)COC(=O)[C@H](C(C)C)N(C)C2=O`, the Rm in assay [1] is -0.05. The figures for the IC50 (in assay [2]; in the assay on MCF7 [3]) were over 100000 nM and 13600 nM, respectively.
Consider `CC[C@H](C)[C@H]1C(=O)OC[C@@H](NC(=O)c2cnc3ccccc3n2)C(=O)N[C@@H](C)C(=O)N(C)[C@H]2CSSC[C@@H](C(=O)N1C)N(C)C(=O)[C@H](C)NC(=O)[C@H](NC(=O)c1cnc3ccccc3n1)COC(=O)[C@H](C(C)C)N(C)C2=O`, for which the Rm in assay [1] was 0.39. Moreover, the IC50 in assay [2] was determined as 55.5 nM; with MCF7 [3], 4100 nM.
For `CC(C)[C@H]1C(=O)OC[C@@H](NC(=O)c2cnc3ccccc3n2)C(=O)N[C@@H](C)C(=O)N(C)[C@H]2C[Se]C[C@@H](C(=O)N1C)N(C)C(=O)[C@H](C)NC(=O)[C@H](NC(=O)c1cnc3ccccc3n1)COC(=O)[C@H](C(C)C)N(C)C2=O`, the IC50 with HT-29 is 11.7 nM; in the assay on MDA-MB-231, 6.8 nM; in the assay with MCF7 [4], 7.1 nM; in the assay with A549 it was 14.5 nM; in assay [2], 2 nM. In the assay with MCF7 [5], the inhibition result was “Dose-dependent effect”. This compound also had a Rm in [1] of 0.2.
In the case of `CC(=O)N[C@@H]1COC(=O)[C@H](C(C)C)N(C)C(=O)[C@@H]2CSSC[C@@H](C(=O)N(C)[C@@H](C(C)C)C(=O)OC[C@@H](NC(C)=O)C(=O)N[C@@H](C)C(=O)N2C)N(C)C(=O)[C@H](C)NC1=O`, in assay [1], the Rm is -0.3. Besides, the IC50 in [2] was over 100000 nM; in the assay with MCF7 [3], 15500 nM.
In the case of `CC[C@H](C)[C@H]1C(=O)OC[C@@H](NC(=O)c2cnc3ccccc3n2)C(=O)N[C@@H](C)C(=O)N(C)[C@H]2CSSC[C@@H](C(=O)N1C)N(C)C(=O)[C@H](C)NC(=O)[C@H](NC(=O)c1cnc3ccccc3n1)COC(=O)[C@H]([C@@H](C)CC)N(C)C2=O`, the Rm in assay [1] amounted to 0.45. Also, the IC50 is 60 nM in assay [2] and 4000 nM in the assay on MCF7 [3].
Take `CC(C)[C@@H]1C(=O)OC[C@H](NC(=O)c2cnc3ccccc3n2)C(=O)N[C@H](C)C(=O)N(C)[C@@H]2CSSC[C@H](C(=O)N1C)N(C)C(=O)[C@@H](C)NC(=O)[C@@H](NC(=O)c1cnc3ccccc3n1)COC(=O)[C@@H](C(C)C)N(C)C2=O`: the inhibition entry with MCF7 [6] and in the assay with MCF7 [5] was “inactive” throughout. In [1], the Rm was determined as 0.15. For the same compound, the IC50 (in [2]; in the assay with MCF7 [3]) was over 100000 nM throughout.
Broadly, the Tm is the temperature at which the thermal transition is half complete. `CC(C)[C@H]1C(=O)OC[C@@H](NC(=O)c2nc3ccccc3cc2O)C(=O)N[C@@H](C)C(=O)N(C)[C@H]2C/C=C\C[C@@H](C(=O)N1C)N(C)C(=O)[C@H](C)NC(=O)[C@H](NC(=O)c1nc3ccccc3cc1O)COC(=O)[C@H](C(C)C)N(C)C2=O`: in the assay with MCF7 [5], the inhibition result was “Dose-dependent effect”. Also, the IC50 turned out to be 0.22 nM in the assay on MCF7 [4] and 0.09 nM in [2]. Further, in assay [7], the Tm came to 54.3 °C. Further, the Rm in [1] is 0.52.
Regarding `CC(C)[C@H]1C(=O)OC[C@@H](NC(=O)c2cnc3ccccc3n2)C(=O)N[C@@H](C)C(=O)N(C)[C@H]2CSC[C@@H](C(=O)N1C)N(C)C(=O)[C@H](C)NC(=O)[C@H](NC(=O)c1cnc3ccccc3n1)COC(=O)[C@H](C(C)C)N(C)C2=O`, the IC50 with HT-29 was found to be 16.2 nM; in the assay with MDA-MB-231, 8 nM; with MCF7 [4], 9.7 nM; in the assay with A549, 16.2 nM; in assay [2], 2.4 nM. In the assay with MCF7 [5], the inhibition result is “Dose-dependent effect”. In assay [1], the Rm was found to be 0.2.
As for `CC(C)[C@H]1C(=O)OC[C@@H](NC(=O)c2cnc3ccccc3n2)C(=O)N[C@@H](C)C(=O)N(C)[C@@H](CS)C(=O)N(C)[C@@H](C(C)C)C(=O)OC[C@@H](NC(=O)c2cnc3ccccc3n2)C(=O)N[C@@H](C)C(=O)N(C)[C@@H](CS)C(=O)N1C`, in assay [1], the Rm worked out at 0.28. The IC50 in [2] came to 32.3 nM; in the assay with MCF7 [3] it was 2700 nM.
As for `CC(C)[C@H]1C(=O)OC[C@@H](NC(=O)c2cnc3ccccc3n2)C(=O)N[C@@H](C)C(=O)N(C)[C@H]2C/C=C\C[C@@H](C(=O)N1C)N(C)C(=O)[C@H](C)NC(=O)[C@H](NC(=O)c1cnc3ccccc3n1)COC(=O)[C@H](C(C)C)N(C)C2=O`, the IC50 in the assay on HT-29 was 6.2 nM; with MDA-MB-231, 3.2 nM; with MCF7 [4], 2.9 nM; in the assay with A549, 5.3 nM; in assay [2], 1 nM; in the assay with MCF7 [3], 13.4 nM. In addition, the inhibition result in the assay with MCF7 [5] is “Dose-dependent effect”. Further, the Tm in assay [8] worked out at 81.3 °C; in assay [7], 52.5 °C. This compound also had a Rm in assay [1] of 0.25.
Take `CC(=O)SC[C@H]1C(=O)N(C)[C@@H](C(C)C)C(=O)OC[C@@H](NC(=O)c2cnc3ccccc3n2)C(=O)N[C@@H](C)C(=O)N(C)[C@@H](CSC(C)=O)C(=O)N(C)[C@@H](C(C)C)C(=O)OC[C@@H](NC(=O)c2cnc3ccccc3n2)C(=O)N[C@@H](C)C(=O)N1C`: the Rm in assay [1] came to 0.23. In addition, the IC50 is 235 nM in [2] and 8700 nM in the assay on MCF7 [3].
In the case of `CC(C)[C@H]1C(=O)OC[C@@H](NC(=O)c2cnc3ccccc3n2)C(=O)N[C@@H](C)C(=O)N(C)[C@H]2CSSC[C@@H](C(=O)N1C)N(C)C(=O)[C@H](C)NC(=O)[C@H](NC(=O)c1cnc3ccccc3n1)COC(=O)[C@@H](C(C)C)N(C)C2=O`, the Rm in [1] is 0.24. Besides, the IC50 in assay [2] was found to be 2000 nM; in the assay with MCF7 [3], 24300 nM.
Taken in the same sequence, the figures for `CC(C)[C@@H]1C(=O)OC[C@@H](NC(=O)c2cnc3ccccc3n2)C(=O)N[C@@H](C)C(=O)N(C)[C@H]2CSSC[C@@H](C(=O)N1C)N(C)C(=O)[C@H](C)NC(=O)[C@H](NC(=O)c1cnc3ccccc3n1)COC(=O)[C@@H](C(C)C)N(C)C2=O` were 0.25, 590 nM and 6100 nM.
Consider `CSC[C@H]1C(=O)N(C)[C@@H](C(C)C)C(=O)OC[C@@H](NC(=O)c2cnc3ccccc3n2)C(=O)N[C@@H](C)C(=O)N(C)[C@@H](CSC)C(=O)N(C)[C@@H](C(C)C)C(=O)OC[C@@H](NC(=O)c2cnc3ccccc3n2)C(=O)N[C@@H](C)C(=O)N1C`, for which the Rm in [1] stood at 0.34. The IC50 in assay [2] came to 222 nM; in the assay on MCF7 [3] it was 4300 nM.
